Measurements: ChEMBL document CHEMBL1133812, “Small molecule somatostatin receptor subtype-2 antagonists” (Bioorg Med Chem Lett, 2001)
Where a SMILES comes first, the peptide text is derived from it. [ ]: non-standard residue; d: D form. The star is where a group is joined. Phe(3-F) = N[C@@H](Cc1cccc(F)c1)C(=O)O; Tos = Cc1ccc(S(=O)(=O)*)cc1

What was measured:
[1] = biological target: Somatostatin receptor type 2 (Homo sapiens, UniProt P30874); experiment: Antagonistic activity towards sst2 receptor in GH4C1 cells a concentration of 1-2 x 10e6/mL incubated for 20 minutes; assay type: functional, cell-based, GH4-C1
Chain of Somatostatin receptor type 2 (P30874 whole entry): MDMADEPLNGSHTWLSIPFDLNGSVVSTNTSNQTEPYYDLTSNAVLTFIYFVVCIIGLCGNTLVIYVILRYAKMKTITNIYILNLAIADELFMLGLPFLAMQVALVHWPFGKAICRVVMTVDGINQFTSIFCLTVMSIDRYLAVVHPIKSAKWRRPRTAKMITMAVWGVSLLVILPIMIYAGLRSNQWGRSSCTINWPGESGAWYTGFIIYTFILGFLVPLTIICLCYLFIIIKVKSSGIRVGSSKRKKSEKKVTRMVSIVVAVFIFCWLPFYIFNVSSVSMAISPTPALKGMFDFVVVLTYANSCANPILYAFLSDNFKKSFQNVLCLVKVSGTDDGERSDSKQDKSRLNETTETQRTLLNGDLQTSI
Outline: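 GH4C1 pituitary cells (1–2×10⁶/mL) exposed to compound dose-titrations with 100 nM VIP plus 10 nM somatostatin 14, 20 min at 37 °C. cAMP content read against cAMP standards in adenylyl cyclase activation plates. Antagonism scored as a cAMP rise over VIP+somatostatin control wells. Values from single experiments or means of 2–4 replicate experiments.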

[2] = biological target: Somatostatin receptor type 2 (Sus scrofa); experiment: Inhibitory concentration towards binding of sst2 receptor using [125I]somatostatin as radioligand in Neuro2A cells

IC50 [1]	IC50 [2]	IC50 ([1]; gh4-c1)	IC50 ([2]; neuro2a)	SMILES
29 nM	2.9 nM	–	–	CC(C)(C)OC(=O)[C@H](CCCCN)NC(=O)[C@@H](Cc1c[nH]c2ccccc12)NC(=O)N1CCN(S(=O)(=O)c2ccccc2)CC1
7700 nM	9.2 nM	–	–	Cc1ccc(S(=O)(=O)N2CCN(C(=O)N[C@H](Cc3c[nH]c4ccccc34)C(=O)N[C@@H](CCCCN)C(=O)OC(C)(C)C)CC2)cc1
6500 nM	> 2000 nM	–	–	COC(=O)[C@H](CCCN=C(N)N)NC(=O)[C@H](Cc1cccc(F)c1)NS(=O)(=O)c1ccc(C)cc1 (Tos-[Phe(3-F)]-Arg-OMe)
6.5 nM	0.26 nM	–	–	CC(C)(C)OC(=O)[C@H](CCCCN)NC(=O)[C@@H](Cc1c[nH]c2ccccc12)NC(=O)N1CCC(n2c(=O)[nH]c3ccccc32)CC1
120 nM	3.2 nM	–	–	CC(C)(C)OC(=O)[C@H](CCCCN)NC(=O)[C@@H](Cc1c[nH]c2ccccc12)NC(=O)C1CCN(S(=O)(=O)c2ccccc2)CC1
–	–	270 nM	4.1 nM	CC(C)(C)C1N[C@H](C(=O)NC(Cc2cccc3ccccc23)C(N)=O)CSSC[C@@H](NC(=O)C(N)Cc2cccc(F)c2)C(=O)NC(Cc2cccnc2)C(=O)N[C@@H](Cc2c[nH]c3ccccc23)C(=O)N[C@@H](CCCCN)C1=O (stereo partly drawn)
1600 nM	6.9 nM	–	–	CC(C)(C)OC(=O)[C@H](CCCCN)NC(=O)[C@@H](Cc1c[nH]c2ccccc12)NC(=O)N1CCN(C(=O)c2ccccc2)CC1
1200 nM	85 nM	–	–	CC(C)(C)OC(=O)[C@H](CCCCN)NC(=O)[C@H](Cc1c[nH]c2ccccc12)NC(=O)c1ccc(-c2ccccc2)cc1
67 nM	4.4 nM	–	–	Cc1ccc(C(=O)N2CCN(C(=O)N[C@H](Cc3c[nH]c4ccccc34)C(=O)N[C@@H](CCCCN)C(=O)OC(C)(C)C)CC2)cc1
